# Screening data as filed in PubChem BioAssay.
# Sampled rows, rich in hits. Any-hit rate of the full collection: about 4.7%.
# MrgX1 agonist – agonists of human MrgX1 receptor, primary screen, HEK293 cells, Fluo-4 calcium flux; B-score at 10 µM; 0.44% of 310,000 active; Fluo-4 calcium fluorescence, agonist mode; hits give high values; AID 588627, 2011; Mas-related G-protein coupled receptor member X1 (Homo sapiens), Q96LB2;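 active means calcium response B-score plate-corrected fluorescence ratio at least 3 library SD, with starting fluorescence B-score inside 5 SD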
# Target sequence (Q96LB2 whole entry, looked up): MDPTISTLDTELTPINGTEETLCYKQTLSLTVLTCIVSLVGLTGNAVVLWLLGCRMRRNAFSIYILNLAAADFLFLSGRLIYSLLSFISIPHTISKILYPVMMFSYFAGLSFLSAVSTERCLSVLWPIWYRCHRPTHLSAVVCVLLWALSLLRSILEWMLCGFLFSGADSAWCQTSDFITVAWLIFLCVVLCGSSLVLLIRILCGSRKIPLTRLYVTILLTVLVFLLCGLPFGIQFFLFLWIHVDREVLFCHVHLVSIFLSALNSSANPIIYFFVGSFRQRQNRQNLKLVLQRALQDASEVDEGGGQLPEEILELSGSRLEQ
#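 Material: MrgX1-expressing HEK293 cells / Dosing: compound as first of three additions / Incubation: overnight seeding, then 1 h dark dye loading / Signal: Fluo-4 NW calcium fluorescence / Evaluation: B-scored fluorescence response ratio / Benchmarks: positive and negative control wells on each plate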
# RGS4 act – RGS4 potentiators or activators, primary screen, cell-based, HEK293 M3R inducible RGS4, calcium flux; carbachol calcium flux Fluo4; hits give low values; B-score at 10 µM; 0.92% of 310,000 active;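 active means B-score of the integrated calcium signal more than 4 SD below the library mean, with starting fluorescence not abnormally high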;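 further: negative B-score means reduced calcium response which marks RGS4 activation or potentiation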
#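 Reagent: ECmax carbachol challenge; Test system: M3R-expressing HEK293 line, RGS4 induced by doxycycline; Schedule: overnight RGS4 induction, 30 min dye load 37 °C, 20 min compound RT; Detection: calcium dye Fluo4 fluorescence; Read-out: Agonist-evoked peak-minus-minimum fluorescence over baseline, integrated ratio, B score.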
# KCC2 mod – KCC2 cotransporter modulators, thallium flux, primary screen, cell-based, HEK293 KCC2, FluoZin-2 fluorescence, MLSMR | Solute carrier family 12 member 5 (Homo sapiens), Q9H2X9 | KCC2 cells, thallium flux FluoZin-2 fluorescence | B-score of Tl+ flux slope (higher = more flux/activation; lower = inhibition) at 10 µM | 2.2% of 190,000 active | AID 1456, 2008;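 active means thallium flux slope and its plate-corrected score both differing from the plate sample mean at a set confidence after two filtering rounds, in either direction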;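 further: slope of fluorescence scaled to starting intensity during 10 to 20 s after thallium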
# MrgX1 PAM – positive allosteric modulators of MrgX1, primary screen, HEK293 cells, Fluo-4 calcium flux. Mas-related G-protein coupled receptor member X1 (Homo sapiens), Q96LB2. FDSS; hits give high values. B-score at 10 µM. 0.63% of 310,000 active. AID 588675, 2011;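 active means plate-corrected calcium response at least 3 library SD above typical, normal starting fluorescence, not activating the receptor alone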;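 further: compound read alongside a low EC10 to EC30 dose of BAM8-22 agonist; peak minus trough fluorescence over baseline measured at the second addition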
# RGS4 block – RGS4 inhibitors, primary screen, cell-based, HEK293 M3R inducible RGS4, calcium flux; B-score at 10 µM; AID 463165, 2010; Fluo-4 calcium flux; hits give high values; triggered by carbachol at its EC20; 0.45% of 310,000 active; Regulator of G-protein signaling 4 (Homo sapiens), P49798;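 active means B-score, a plate-corrected calcium signal, over three deviations above library mean, with baseline fluorescence within five deviations of library mean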;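 further: RGS4 expression induced by doxycycline in cells with stable M3 receptor; B-score is computed from the integrated fluorescence ratio over baseline after carbachol; higher B-score means a larger calcium signal and so more RGS4 inhibition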
# Target sequence (P49798 whole entry, looked up): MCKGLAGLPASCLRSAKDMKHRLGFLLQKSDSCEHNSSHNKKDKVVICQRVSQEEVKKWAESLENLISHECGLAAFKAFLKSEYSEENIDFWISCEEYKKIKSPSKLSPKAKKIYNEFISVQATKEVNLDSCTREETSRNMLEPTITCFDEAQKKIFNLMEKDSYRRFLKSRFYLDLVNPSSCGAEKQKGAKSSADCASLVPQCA
# MrgX1 antagonist – antagonists of human MrgX1 receptor, primary screen, HEK293 cells, Fluo-4 calcium flux. BAM8-22 antagonism; hits give low values. B-score at 10 µM. 1.3% of 310,000 active. AID 588676, 2011;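 active means calcium-response B-score plate-corrected more than 3 library SD below zero, starting fluorescence within 5 deviations, no agonist response on first addition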;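 further: peak minus trough fluorescence over baseline after final BAM8-22 challenge near maximal dose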
# KCC2 sec1 – KCC2 modulators in sodium-free buffer, confirmation, cell-based, HEK293 KCC2, thallium flux, secondary assay; 15% of 3,700 active; shares compounds with KCC2 mod; normalised thallium flux (F/F0 slope) at 10 µM; AID 1713, 2009; FluoZin2 fluorescence; hits give high values;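 active means thallium flux slope above the same plate's solvent-only control mean plus 3 SD; inconclusive means the two replicate wells disagree; inactive means no significant difference from solvent-only control wells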
# KCC2 bumet counter – thallium flux persisting under bumetanide in KCC2 cells, confirmation, counter-screen for KCC2 modulator project, cell-based, HEK293 KCC2, FluoZin2, secondary assay 3; shares compounds with KCC2 mod; HEK293-KCC2 + bumetanide/ouabain; hits give high values; normalized thallium flux at 10 µM; 49% of 3,700 active; AID 1714, 2009;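 active means thallium entry rate above the same plate's blocked-transporter control wells by more than 3 SD; inconclusive means the two repeat wells disagree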;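 further: raw slope of fluorescence over initial fluorescence between 10 and 20 s after thallium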
# KCC2 secondary2 – KCC2 modulators without ouabain present, confirmation, cell-based, HEK293 KCC2, thallium flux, FluoZin2, secondary assay 2; shares compounds with KCC2 mod; thallium flux FluoZin2 fluorescence; actives lie on both sides; F/F0 rise rate, 10–20 s post-thallium; normalized thallium flux at 10 µM; 23% of 3,700 active;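 active means thallium flux slope more than 3 SD above or below the plate's solvent-only control mean, mostly below; inconclusive means the two repeat wells disagreed; inactive means no significant shift from solvent-only controls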
# HEK counter1 – thallium flux modulation in parental HEK cells, confirmation, counter-screen for KCC2 modulator project, cell-based, counterscreen 1; AID 1716, 2009; shares compounds with KCC2 mod; thallium flux rate (normalised fluorescence) at 10 µM; HEK293 parental cells, thallium flux FluoZin2, ouabain; baseline-ratio fluorescence slope, 10–20 s after thallium; 46% of 3,700 active;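 active means thallium flux rate significantly above the same plate's solvent-only control wells, beyond their mean plus 3 SD; inconclusive means the two replicate wells gave conflicting results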
# KCC2 retest ouab – KCC2 inhibitors and activators, ouabain retest, confirmation, HEK-KCC2 cells. HEK293-KCC2, thallium flux FluoZin2 fluorescence; bidirectional: low = inhibitor, high = activator. shares compounds with KCC2 mod. raw Tl+ flux slope (below DMSO = inhibition, above = activation) at 10 µM. AID 1717, 2009. 48% of 3,700 active;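 active means thallium flux slope beyond 3 SD from same-plate DMSO control mean in most replicates, usually higher, sometimes lower; inconclusive means repeat tests gave conflicting results; inactive means no significant difference from controls in most replicates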;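 further: slope of initial-normalized fluorescence between seconds 10 and 20 after thallium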
# HEK293 Tl flux2 – native HEK Tl+ uptake effects, second counter-screen – HEK cells, counterscreen 2, counter-screen for KCC2 modulator project, confirmation. 33% of 3,700 active. HEK293 parental, thallium flux FluoZin-2 fluorescence slope. AID 1718, 2009. thallium flux slope at 10 µM. shares compounds with KCC2 mod;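 active means thallium flux slope above the same plate's solvent-control mean plus 3 SD in both duplicate wells; inconclusive means duplicate wells that disagreed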;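 further: run without ouabain in cells lacking the KCC2 cotransporter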
# Hits are given with their value; n = inactive; u = inconclusive; x = no result given.
SMILES,MrgX1 agonist,RGS4 act,KCC2 mod,MrgX1 PAM,RGS4 block,MrgX1 antagonist,KCC2 sec1,KCC2 bumet counter,KCC2 secondary2,HEK counter1,KCC2 retest ouab,HEK293 Tl flux2
CC(C)(C)NC(=O)CSc1nnc(CN2CCCCCC2=O)n1-c1ccccn1,n,n,n,n,n,n,x,x,x,x,x,x
COc1ccc(C(=O)N2N=C(c3ccc(NS(C)(=O)=O)cc3)CC2c2cccs2)cc1 (configuration not stated),n,n,x,n,n,n,x,x,x,x,x,x
O=c1c(-c2cnn(-c3ccccc3)c2)coc2cc(O)ccc12,n,n,-4.1,n,n,n,n,0.0059,0.026,n,u,n
CCOC(=O)C1=C(CSc2nc(-c3ccccc3)ccc2C#N)OC(N)=C(C#N)C1c1ccccc1 (configuration not stated),n,n,n,n,n,n,x,x,x,x,x,x
Cc1cccc(-[n+]2c(C)cc(C)c3c(=O)[nH]c(=O)[nH]c32)c1,n,n,n,n,n,n,x,x,x,x,x,x
CC(=O)Nc1ccc(NC(=O)C(C)OC(=O)CCCOc2ccc(Cl)c(C)c2)cc1 (configuration not stated),n,n,x,n,n,n,x,x,x,x,x,x
Cc1ccccc1C(=O)Nc1nnc(-c2ccc(F)cc2)o1,n,n,7.3,n,n,n,0.013,0.024,n,0.016,n,u
CN(C)/C=C(\C#N)c1nc2ccccc2[nH]1,n,n,x,n,n,n,x,x,x,x,x,x
COc1cccc(CNC(=O)CSc2ccc(-c3cccs3)nn2)c1,n,n,-3.2,n,n,n,n,n,u,n,n,n
COc1ccc(S(=O)(=O)Nc2ccccc2C(=O)NCc2ccco2)cc1Br,n,n,-4.1,n,n,n,u,n,0.023,0.0049,0.012,0.0083
Cc1cnc(C(=O)Oc2ccc(-c3ccccc3)cc2)cn1,n,n,x,n,n,n,x,x,x,x,x,x
CCCCn1nnnc1NCc1cc(OC)c(OC)cc1OC,n,n,4.9,n,n,n,n,n,n,n,n,n
COc1ccccc1OCc1nnc(SCC(=O)Nc2ccc(C)cc2)n1C,n,n,x,n,n,n,x,x,x,x,x,x
Cc1cc(Br)ccc1OCC(=O)NNC(=O)C(=O)Nc1ccccc1,n,n,x,n,n,n,0.0225,0.093,u,0.0871,0.075,0.0725
